# Measured values taken from ChEMBL document CHEMBL4715736, “Identification of anticancer agents based on the thieno[2,3-b]pyridine and 1H-pyrazole molecular scaffolds” (2016).
# What was measured:
# Format in all cases: functional
# [1] = system: SF-268; test: Growth inhibition of human SF-268 cells assessed as cell growth at 100 uM incubated for 48 hrs by sulforhodamine B assay relative to control; settings: read-out: Activity
# [2] = system: DU-145; test: Growth inhibition of human DU-145 cells incubated for 48 hrs by sulforhodamine B assay; settings: for CC50: read-out: LC50 (the source's name)
# Summary of the method: (§1)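 NCI Developmental Therapeutics Program NCI60 panel. Compounds that were active in the 10 µM one-dose screen went on to dose–response testing. Growth at each concentration is expressed relative to untreated control (100%). GI50 (concentration giving 50% of maximal inhibition of proliferation) and TGI (concentration giving total growth inhibition) were derived from the curves.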
# [3] = system: Hs-578T; test: Growth inhibition of human Hs-578T cells assessed as cell growth at 0.1 uM incubated for 48 hrs by sulforhodamine B assay relative to control; settings: read-out: Activity
# [4] = system: RXF 393; test: Growth inhibition of human RXF 393 cells assessed as cell growth at 1 uM incubated for 48 hrs by sulforhodamine B assay relative to control; settings: read-out: Activity
# [5] = system: UACC-62; test: Growth inhibition of human UACC-62 cells incubated for 48 hrs by sulforhodamine B assay
# Summary of the method: (§2)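 NCI DTP 60-line human tumour panel. Dose-response curves were run only for ligands active in the initial 10 µM screen. GI50 (concentration giving 50% of maximal inhibition of proliferation) and TGI (concentration giving total growth inhibition) were derived from these curves.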
# [6] = system: COLO 205; test: Growth inhibition of human COLO 205 cells incubated for 48 hrs by sulforhodamine B assay; summary of the method: as §1
# [7] = system: NCI-H23; test: Growth inhibition of human NCI-H23 cells incubated for 48 hrs by sulforhodamine B assay
# Summary of the method: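 NCI60 panel at the NCI Developmental Therapeutics Program. Only compounds active in the 10 µM screen went to dose-response testing. GI50, the concentration giving 50% of maximal inhibition of proliferation, and TGI, the concentration giving total growth inhibition, were derived from the dose-response curves.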
# [8] = system: UO-31; test: Growth inhibition of human UO-31 cells assessed as cell growth at 100 uM incubated for 48 hrs by sulforhodamine B assay relative to control; settings: read-out: Activity
# [9] = system: UO-31; test: Growth inhibition of human UO-31 cells assessed as cell growth at 0.1 uM incubated for 48 hrs by sulforhodamine B assay relative to control; settings: read-out: Activity
# [10] = system: A549; test: Growth inhibition of human A549/ATCC cells assessed as cell growth at 1 uM incubated for 48 hrs by sulforhodamine B assay relative to control; settings: read-out: Activity; summary of the method: as §1
# [11] = system: M14; test: Growth inhibition of human M14 cells assessed as cell growth at 100 uM incubated for 48 hrs by sulforhodamine B assay relative to control; settings: read-out: Activity
# [12] = system: OVCAR-3; test: Growth inhibition of human OVCAR-3 cells assessed as cell growth at 100 uM incubated for 48 hrs by sulforhodamine B assay relative to control; settings: read-out: Activity
# [13] = system: OVCAR-8; test: Growth inhibition of human OVCAR-8 cells assessed as cell growth at 0.1 uM incubated for 48 hrs by sulforhodamine B assay relative to control; settings: read-out: Activity
# [14] = system: MOLT-4; test: Growth inhibition of human MOLT-4 cells assessed as cell growth at 100 uM incubated for 48 hrs by sulforhodamine B assay relative to control; settings: read-out: Activity
# [15] = system: NCI-H226; test: Growth inhibition of human NCI-H226 cells assessed as cell growth at 0.1 uM incubated for 48 hrs by sulforhodamine B assay relative to control; settings: read-out: Activity
# [16] = system: BT-549; test: Growth inhibition of human BT-549 cells incubated for 48 hrs by sulforhodamine B assay; settings: for CC50: read-out: LC50 (the source's name); summary of the method: as §1
# [17] = system: OVCAR-8; test: Growth inhibition of human OVCAR-8 cells assessed as cell growth at 1 uM incubated for 48 hrs by sulforhodamine B assay relative to control; settings: read-out: Activity
# [18] = system: Malme-3M; test: Growth inhibition of human Malme-3M cells assessed as cell growth at 0.1 uM incubated for 48 hrs by sulforhodamine B assay relative to control; settings: read-out: Activity
# [19] = system: PC-3; test: Growth inhibition of human PC-3 cells incubated for 48 hrs by sulforhodamine B assay; settings: for CC50: read-out: LC50 (the source's name); summary of the method: as §2
# [20] = system: NCI-H460; test: Growth inhibition of human NCI-H460 cells assessed as cell growth at 0.01 uM incubated for 48 hrs by sulforhodamine B assay relative to control; settings: read-out: Activity
# [21] = system: NCI-H522; test: Growth inhibition of human NCI-H522 cells assessed as cell growth at 100 uM incubated for 48 hrs by sulforhodamine B assay relative to control; settings: read-out: Activity
# [22] = system: Hs-578T; test: Growth inhibition of human Hs-578T cells assessed as cell growth at 1 uM incubated for 48 hrs by sulforhodamine B assay relative to control; settings: read-out: Activity
# [23] = system: TK-10; test: Growth inhibition of human TK-10 cells incubated for 48 hrs by sulforhodamine B assay; settings: for CC50: read-out: LC50 (the source's name); summary of the method: as §2
# [24] = system: ACHN; test: Growth inhibition of human ACHN cells assessed as cell growth at 0.01 uM incubated for 48 hrs by sulforhodamine B assay relative to control; settings: read-out: Activity
# [25] = system: NCI-H226; test: Growth inhibition of human NCI-H226 cells assessed as cell growth at 100 uM incubated for 48 hrs by sulforhodamine B assay relative to control; settings: read-out: Activity
# [26] = system: RXF 393; test: Growth inhibition of human RXF 393 cells assessed as cell growth at 0.1 uM incubated for 48 hrs by sulforhodamine B assay relative to control; settings: read-out: Activity
# [27] = system: LOX IMVI; test: Growth inhibition of human LOX IMVI cells assessed as cell growth at 1 uM incubated for 48 hrs by sulforhodamine B assay relative to control; settings: read-out: Activity
# [28] = system: OVCAR-5; test: Growth inhibition of human OVCAR-5 cells assessed as cell growth at 1 uM incubated for 48 hrs by sulforhodamine B assay relative to control; settings: read-out: Activity
# [29] = system: MDA-MB-468; test: Growth inhibition of human MDA-MB-468 cells assessed as cell growth at 100 uM incubated for 48 hrs by sulforhodamine B assay relative to control; settings: read-out: Activity
# [30] = system: SK-MEL-2; test: Growth inhibition of human SK-MEL-2 cells assessed as cell growth at 1 uM incubated for 48 hrs by sulforhodamine B assay relative to control; settings: read-out: Activity
# [31] = system: OVCAR-5; test: Growth inhibition of human OVCAR-5 cells incubated for 48 hrs by sulforhodamine B assay; settings: for CC50: read-out: LC50 (the source's name); summary of the method: as §2
# [32] = system: T47D; test: Growth inhibition of human T47D cells assessed as cell growth at 100 uM incubated for 48 hrs by sulforhodamine B assay relative to control; settings: read-out: Activity
# [33] = system: UO-31; test: Growth inhibition of human UO-31 cells incubated for 48 hrs by sulforhodamine B assay; settings: for CC50: read-out: LC50 (the source's name); summary of the method: as §2
# [34] = system: K562; test: Growth inhibition of human K562 cells assessed as cell growth at 0.01 uM incubated for 48 hrs by sulforhodamine B assay relative to control; settings: read-out: Activity
# [35] = system: OVCAR-3; test: Growth inhibition of human OVCAR-3 cells assessed as cell growth at 0.1 uM incubated for 48 hrs by sulforhodamine B assay relative to control; settings: read-out: Activity
smiles,measurement,setting,value
COc1cccc(NC(=O)c2sc3nc4c(cc3c2N)CN(Cc2ccccc2)CC4)c1,growth at 100 µM,[1],-40%
same,GI50,[2],5.22 µM
same,TGI,[2],22.2 µM
same,CC50,[2],76.3 µM
same,growth at 0.1 µM,[3],92%
same,growth at 1 µM,[4],84%
same,GI50,[5],1.92 µM
same,LC50,[5],> 100 µM
same,TGI,[5],29.8 µM
same,GI50,[6],7.55 µM
same,LC50 (concentration killing 50% of cells),[6],> 100 µM
same,TGI,[6],54.5 µM
same,GI50,[7],7.18 µM
same,LC50 (50% lethal concentration),[7],> 100 µM
same,TGI,[7],49.2 µM
same,growth at 100 µM,[8],-23%
same,growth at 0.1 µM,[9],92%
same,growth at 1 µM,[10],88%
same,growth at 100 µM,[11],-4%
same,growth at 100 µM,[12],-60%
same,growth at 0.1 µM,[13],100%
same,growth at 100 µM,[14],13%
same,growth at 0.1 µM,[15],87%
same,GI50,[16],2.83 µM
same,TGI,[16],26.2 µM
same,CC50,[16],> 100 µM
same,growth at 1 µM,[17],90%
same,growth at 0.1 µM,[18],89%
same,GI50,[19],11.6 µM
same,TGI,[19],91.1 µM
same,CC50,[19],> 100 µM
same,growth at 0.01 µM,[20],101%
same,growth at 100 µM,[21],1%
same,growth at 1 µM,[22],72%
same,GI50,[23],4.82 µM
same,TGI,[23],21.6 µM
same,CC50,[23],86.8 µM
same,growth at 0.01 µM,[24],97%
same,growth at 100 µM,[25],-29%
same,growth at 0.1 µM,[26],95%
same,growth at 1 µM,[27],86%
same,growth at 1 µM,[28],95%
same,growth at 100 µM,[29],-8%
same,growth at 1 µM,[30],77%
same,GI50,[31],36.9 µM
same,TGI,[31],> 100 µM
same,CC50,[31],> 100 µM
same,growth at 100 µM,[32],-19%
same,GI50,[33],3.27 µM
same,TGI,[33],32.3 µM
same,CC50,[33],> 100 µM
same,growth at 0.01 µM,[34],106%
same,growth at 0.1 µM,[35],103%
Cc1cccc(NC(=O)c2sc3nc4c(cc3c2N)C(=O)CCC4)c1,growth at 100 µM,[1],-12%
same,GI50,[2],0.285 µM
same,TGI,[2],≥ 100 µM
same,CC50,[2],≥ 100 µM
same,growth at 0.1 µM,[3],76%
same,growth at 1 µM,[4],-16%
same,GI50,[5],0.333 µM
same,LC50,[5],> 100 µM
same,TGI,[5],≥ 100 µM
same,GI50,[6],0.197 µM
same,LC50 (concentration killing 50% of cells),[6],> 100 µM
same,TGI,[6],≥ 100 µM
same,GI50,[7],0.481 µM
same,LC50 (50% lethal concentration),[7],> 100 µM
same,TGI,[7],≥ 100 µM
same,growth at 100 µM,[8],-23%
same,growth at 0.1 µM,[9],81%
same,growth at 1 µM,[10],19%
same,growth at 100 µM,[11],-48%
same,growth at 100 µM,[12],-23%
same,growth at 0.1 µM,[13],98%
same,growth at 100 µM,[14],6%
same,growth at 0.1 µM,[15],94%
same,TGI,[16],≥ 100 µM
same,CC50,[16],> 100 µM
same,growth at 1 µM,[17],47%
same,growth at 0.1 µM,[18],64%
same,GI50,[19],0.393 µM
same,TGI,[19],≥ 100 µM
same,CC50,[19],> 100 µM
same,growth at 0.01 µM,[20],104%
same,growth at 100 µM,[21],-27%
same,growth at 1 µM,[22],11%
same,GI50,[23],> 100 µM
same,TGI,[23],≥ 100 µM
same,CC50,[23],> 100 µM
same,growth at 0.01 µM,[24],90%
same,growth at 100 µM,[25],-15%
same,growth at 0.1 µM,[26],69%
same,growth at 1 µM,[27],47%
same,growth at 1 µM,[28],44%
same,growth at 100 µM,[29],5%
same,growth at 1 µM,[30],17%
same,TGI,[31],≥ 100 µM
same,CC50,[31],> 100 µM
same,growth at 100 µM,[32],-2%
same,TGI,[33],≥ 100 µM
same,CC50,[33],> 100 µM
same,growth at 0.01 µM,[34],97%
same,growth at 0.1 µM,[35],81%
